Screening results deposited in PubChem by Sanford-Burnham Center for Chemical Genomics.
FLuc act counter: firefly luciferase counter-screen for stimulation assays | P08659 | ATPlite luciferase biochemical, luminescence, 10 min; 0 = ATP-free wells, 1 = DMSO control | activation factor at 10 µM | 200,000 tested, under 10 active | AID 1027;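 active = luciferase activation factor, scaled between plate controls, of at least 2 with compound at 10 µM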
Target sequence (P08659 whole entry, looked up): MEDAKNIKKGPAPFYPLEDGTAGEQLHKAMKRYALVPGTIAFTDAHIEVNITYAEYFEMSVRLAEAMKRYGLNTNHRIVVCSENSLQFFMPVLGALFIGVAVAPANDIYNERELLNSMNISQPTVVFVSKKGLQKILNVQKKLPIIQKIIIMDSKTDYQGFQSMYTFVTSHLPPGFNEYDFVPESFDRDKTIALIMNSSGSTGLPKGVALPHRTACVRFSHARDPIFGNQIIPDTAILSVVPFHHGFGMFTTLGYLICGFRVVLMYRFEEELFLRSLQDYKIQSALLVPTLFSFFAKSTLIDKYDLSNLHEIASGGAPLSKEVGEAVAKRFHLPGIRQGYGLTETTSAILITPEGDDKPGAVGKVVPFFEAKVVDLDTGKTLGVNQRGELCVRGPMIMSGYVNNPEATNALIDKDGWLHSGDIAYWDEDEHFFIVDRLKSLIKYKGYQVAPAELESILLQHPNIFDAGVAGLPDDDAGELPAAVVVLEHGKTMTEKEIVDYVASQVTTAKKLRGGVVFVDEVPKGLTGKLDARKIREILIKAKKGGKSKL
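assay system = Luciferase/luciferin detection reagent, cell-free biochemical luciferase assay | also added = ATP substrate | times = 10 min post-reagent at room temperature | measured by = luminescence from luciferase reaction | measure = luciferase activation, seen as luminescence increase over controls | benchmarks = low control with PBS replacing ATP, high control enzyme plus ATP without compound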
TRAIL sens C8: sensitizes caspase-8 expressing cells to TRAIL; actives 1% (n = 360,000); NB7+C8 cells + TRAIL, ATPlite viability luminescence; AID 624354; inhibition (viability loss, TRAIL sensitization), % at 10 µM;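 active = compounds causing at least 50% loss of cell viability in the single-dose screen, relative to plate controls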
PPC-1+TRAIL kill: PPC-1 cancer cell killing with TRAIL present. PPC-1 cells + TRAIL, ATPLite viability luminescence. cell killing (% activity), % at 4 µM or 5 µM. actives 0.41% (n = 220,000);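 active = cell killing above 50% in the first pass at 4 µM, then a duplicate retest at 5 µM averaging 50% or more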;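 also: plate controls were cells with TRAIL plus DMSO for no effect and medium-only wells lacking cells for full effect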
FLuc inhib CS: Photinus pyralis luciferase inhibition counter-screen | AID 1006 | actives 1.5% (n = 200,000) | inhibition, % at 10 µM | ATPLite firefly luciferase biochemical luminescence, 10 min | P08659;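 active = inhibition above about 50% when tested at 10 µM, limit read from the data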
* hit, by the source's call; / = not tested or not shown. Compounds with a hit are over-represented: about 1.6% of the library has one in this group of screens.

SMILES | FLuc act counter | TRAIL sens C8 | PPC-1+TRAIL kill | FLuc inhib CS
CCCCN(C)CCNC(=O)C1CCN(S(=O)(=O)c2cccc3nsnc23)CC1 | / | 6 | / | /
COc1ccc(N=Nc2n(C)c3ccccc3[n+]2C)cc1 | / | / | 92* | /
NN(CCO)C(=S)Nc1ccc(Cl)cc1 | 1 | 9 | 18 | -5
CC(=O)Nc1nc(C)c(CCC2OCCO2)c(=O)[nH]1 | / | -23 | -8 | /
Cc1cc(OC(=O)C(C)(C)C)c([N+](=O)[O-])c(=O)[nH]1 | 1 | -9 | 5 | -4
O=c1c(C=NCc2cccnc2)c(C(F)(F)F)[nH]n1-c1nc2ccccc2s1 | 0.3 | 45 | / | 74*
O=C(Nc1nncs1)c1cc2c(s1)CCC2 | 0.4 | 30 | 22 | 63*
Cc1noc(C)c1NC(=O)Nc1ccc2c(c1)CC(=O)N([C@H](C)CO)C[C@@H](C)[C@H](CN(C)CC1CCCCC1)O2 | / | 8 | / | /
O=C1Nc2ccccc2/C1=N/N=C/c1ccc(-c2ccc([N+](=O)[O-])cc2)o1 | 1.1 | -3 | 4 | -6
COc1ccc(C(=O)Nc2ccccc2C(=O)N/N=C/c2ccco2)cc1 | 0 | 84* | 50 | 97*
COc1ccc(NC(=O)/C(C#N)=C/c2ccc(-c3ccc(Cl)c(C(=O)O)c3)o2)cc1 | / | 60* | / | /
Cc1ccccc1OCC(=O)Nc1cccc(N(C)S(C)(=O)=O)c1 | 0.9 | 20 | 0 | 11
COCCN(CC(=O)NC1CCCCC1)C(=O)CCCC(=O)Nc1ccccn1 | 1 | -10 | -2 | -3
CCOC(=O)c1cc(C(C)(C)C)oc1CNC(=O)c1c(C)oc2c1CCCC2 | 1.1 | -4 | 2 | -8
CC(C)(C)OC(=O)N/N=C/c1cccc([N+](=O)[O-])c1 | 0.2 | 30 | 31 | 79*
CC(C)c1ccc(Nc2nc(CC(=O)O)cs2)cc1 | 0.3 | 25 | -2 | 71*
Oc1ccc(-c2nnc(SCC3CCCCC3)o2)cc1 | 0.7 | 72* | 15 | 30
O=C(c1ccco1)n1c(=S)nc2ccccn21 | 0.3 | 36 | 16 | 68*
O=[N+]([O-])c1cc(Cl)c(Cl)c(Cl)c1Cl | / | -4 | / | /
CCC(=O)N(C)CCc1cc2c(c(OC)c1/C=N/NC(=O)c1ccccc1O)OCO2 | 0.7 | 4 | 2 | 32
Cc1ccc(C)c(N=Nc2nc3ccccc3n2C)c1 | 0.2 | 48 | 29 | 75*
CN(Cc1cnn(Cc2ccccc2)c1)C(=O)CN=C1NS(=O)(=O)c2ccccc21 | / | 3 | / | /
Cc1ccn2c(c1)nc(=S)n2C(=O)c1ccccc1 | 0 | 89* | 82* | 96*
CN(C)c1ccc(C=C2SC(=S)NC2=O)cc1 | / | 47 | / | /
CC(C)(C)c1ccc(C(=O)Nc2cccc([N+](=O)[O-])c2)cc1 | 0.3 | 55* | 39 | 72*
SMILES | FLuc act counter | TRAIL sens C8 | PPC-1+TRAIL kill | FLuc inhib CS
CCC(C)C(NC(N)=O)C(=O)Nc1ccc(C(=O)OC)cc1 (centres undefined) | 1.1 | -4 | 35 | -6
Cc1nc(-c2ccccc2)sc1-c1ccn[nH]1 | 0.3 | 34 | 27 | 70*
CNc1ccccc(-c2ccc3ccccc3n2)c1=O | 0.7 | -11 | 16 | 27
CCOC(=O)C1(C)CCN1C(=O)c1cc(F)ccc1C (centres undefined) | / | 3 | / | /
Cc1cc2ncc(-c3ncc(C(F)(F)F)cc3Cl)cn2n1 | 0.3 | 58* | 36 | 73*
O=C(N/N=C/c1ccc(Br)s1)c1ccccn1 | 0.3 | 52* | 34 | 66*
N=c1n(CCCOc2ccccc2Cl)c2ccccc2n1CC(N)=O | / | -3 | 2 | /
CC(=O)N(Cc1ccc(F)cc1)C1=C(NCCc2ccccc2)C(=O)c2ccccc2C1=O | 1 | 89* | 48 | -2
Fc1ccc(-c2csc(N3CCOCC3)n2)cc1 | / | -6 | -8 | /
Cc1ccccc1C=Nc1ccccc1C(N)=O | 1 | 3 | 18 | 0
O=C(CN1CCSCC1)N/N=C/c1cccc(Cl)c1 | 1.1 | 3 | 20 | -5
O=C1C(C=Nc2ccccc2O)=C(O)c2ccccc21 | 0.2 | 46 | 24 | 85*
COc1ccc(C(=O)Nc2ccccc2C(=O)Nc2ccccc2)cc1 | / | 32 | / | /
COC(=O)N1CCC2CC1c1c(Cl)cccc12 (centres undefined) | / | 0 | / | /
Cc1ccc(C(=O)OCn2ncc(Cl)c(Cl)c2=O)cc1 | 1 | 94* | 25 | -2
CCc1nnc(NC(=O)CSc2nc3c(cc2C#N)CCCC3)s1 | 1 | 58* | -35 | -2
Cc1ccccc1NC(=S)NNC(=O)c1csc2c1CCC(C)C2 (centres undefined) | 0.4 | 17 | 39 | 60*
COCCNC(=O)c1cc(-c2ccc(-c3ccccc3)cc2)nc2ccccc12 | / | 56* | / | /
CN1CCN(c2ncnc3c2ncn3[C@H]2CN(Cc3ccc(F)cc3)C[C@@H](CO)O2)CC1 | / | 1 | / | /
COc1cc(/C=N/Nc2nc3ccccc3[nH]2)cc(OC)c1O | 0.4 | 4 | 9 | 61*
CCOC(=O)c1cccc(NC(=O)/C=C/c2ccc([N+](=O)[O-])cc2)c1 | 0.9 | 76* | 7 | 14
